Measured values published in ChEMBL document CHEMBL1158343, “Synthesis, antimicrobial and antiviral evaluation of substituted imidazole derivatives” (Eur J Med Chem, 2009).
Converted amounts (≈) assume the structure as drawn.

Assays:
[1] = tested on: Aspergillus niger; experiment: Antimicrobial activity against Aspergillus niger after 7 days by tube dilution method; format: functional; conditions: 168 h
Procedure, shortened: (§1)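 Tube dilution in DMSO (stock 100 mg/ml) with serial dilutions; incubation 37 °C for 48 h for C. albicans (other organisms' times truncated in text). MIC read as lowest concentration inhibiting visible growth. Norfloxacin (bacteria) and fluconazole (fungi) as reference drugs.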

[2] = tested on: Staphylococcus aureus; experiment: Antimicrobial activity against Staphylococcus aureus after 24 hrs by tube dilution method; format: functional; procedure, shortened: as §1
[3] = tested on: Bacillus subtilis; experiment: Antimicrobial activity against Bacillus subtilis after 24 hrs by tube dilution method; format: functional; procedure, shortened: as §1
[4] = tested on: Escherichia coli; experiment: Antimicrobial activity against Escherichia coli after 24 hrs by tube dilution method; format: functional; procedure, shortened: as §1
[5] = tested on: Candida albicans; experiment: Antimicrobial activity against Candida albicans after 48 hrs by tube dilution method; format: functional; procedure, shortened: as §1
[6] = Cytotoxicity against african green monkey Vero cells assessed as alteration in cell morphology; format: cell-based; conditions: chlorocebus sabaeus
Procedure, shortened: (§2)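 Uninfected cell cultures tested in parallel with the CPE-reduction antiviral assay; cells grown to confluency, then serial compound dilutions added and incubated at 37 °C (3 days in the parallel antiviral set-up). Read-out is microscopic examination of morphology; value is the minimum cytotoxic concentration, the lowest causing a microscopically detectable alteration of normal cell morphology.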

[7] = tested on: Human alphaherpesvirus 1; experiment: Antiviral activity against thymidine kinase-deficient acyclovir-resistant HSV1 KOS infected in human HEL cells assessed as reduction in virus-induced cytopathogenicity after 3 days; format: functional, organism-based; conditions: Human alphaherpesvirus 1, KOS, 72 h
[8] = tested on: Respiratory syncytial virus; experiment: Antiviral activity against RSV infected in human HeLa cells assessed as reduction in virus-induced cytopathogenicity after 3 days; format: functional, organism-based; conditions: 72 h
[9] = tested on: Coxsackievirus B4; experiment: Antiviral activity against Coxsackievirus B4 infected in african green monkey Vero cells assessed as reduction in virus-induced cytopathogenicity after 3 days; format: functional, organism-based; conditions: Enterovirus B, 72 h
[10] = Cytotoxicity against human HeLa cells assessed as alteration in cell morphology; format: cell-based; procedure, shortened: as §2
[11] = tested on: Human alphaherpesvirus 2; experiment: Antiviral activity against HSV2 G infected in human HEL cells assessed as reduction in virus-induced cytopathogenicity after 3 days; format: functional, organism-based; conditions: Human alphaherpesvirus 2, strain G, 72 h
[12] = tested on: Vesicular stomatitis virus; experiment: Antiviral activity against VSV infected in human HEL cells assessed as reduction in virus-induced cytopathogenicity after 3 days; format: functional, organism-based; conditions: 72 h
[13] = Cytotoxicity against human HEL cells assessed as alteration in cell morphology; format: cell-based; procedure, shortened: as §2
[14] = tested on: Punta Toro virus; experiment: Antiviral activity against Punta Toro virus infected in african green monkey Vero cells assessed as reduction in virus-induced cytopathogenicity after 3 days; format: functional, organism-based; conditions: 72 h
[15] = tested on: Mammalian orthoreovirus 1; experiment: Antiviral activity against Reovirus 1 infected in african green monkey Vero cells assessed as reduction in virus-induced cytopathogenicity after 3 days; format: functional, organism-based; conditions: Mammalian orthoreovirus 1, Vero, 72 h
[16] = tested on: Human respirovirus 3; experiment: Antiviral activity against Parainfluenza-3 virus infected in african green monkey Vero cells assessed as reduction in virus-induced cytopathogenicity after 3 days; format: functional, organism-based; conditions: Human respirovirus 3, Vero, 72 h
[17] = tested on: Sindbis virus; experiment: Antiviral activity against Sindbis virus infected in african green monkey Vero cells assessed as reduction in virus-induced cytopathogenicity after 3 days; format: functional, organism-based; conditions: 72 h
[18] = tested on: Coxsackievirus B4; experiment: Antiviral activity against Coxsackievirus B4 infected in human HeLa cells assessed as reduction in virus-induced cytopathogenicity after 3 days; format: functional, organism-based; conditions: Enterovirus B, 72 h
[19] = tested on: Vesicular stomatitis virus; experiment: Antiviral activity against VSV infected in human HeLa cells assessed as reduction in virus-induced cytopathogenicity after 3 days; format: functional, organism-based; conditions: 72 h
[20] = tested on: Human alphaherpesvirus 1; experiment: Antiviral activity against HSV1 KOS infected in human HEL cells assessed as reduction in virus-induced cytopathogenicity after 3 days; format: functional, organism-based; conditions: Human alphaherpesvirus 1, KOS, 72 h

| Structure (SMILES) | MFC [1] | MIC [1] | MBC [2] | MIC [2] | MBC [3] | MIC [3] | MBC [4] | MIC [4] | MFC [5] | MIC [5] | MCC [6] | EC50 [7] | EC50 [8] | EC50 [9] | MCC [10] | EC50 [11] | EC50 [12] | MCC [13] | EC50 [14] | EC50 [15] | further results |
| --- | --- | --- | --- | --- | --- | --- | --- | --- | --- | --- | --- | --- | --- | --- | --- | --- | --- | --- | --- | --- | --- |
| O=[N+]([O-])c1cccc(-c2ncc[nH]2)c1 | 264 µM (≈ 49.9 µg/mL) | 33 µM (≈ 6.24 µg/mL) | 33 µM (≈ 6.24 µg/mL) | 4 µM (≈ 0.757 µg/mL) | 33 µM (≈ 6.24 µg/mL) | 4 µM (≈ 0.757 µg/mL) | 33 µM (≈ 6.24 µg/mL) | 4 µM (≈ 0.757 µg/mL) | 264 µM (≈ 49.9 µg/mL) | 33 µM (≈ 6.24 µg/mL) |  |  |  |  |  |  |  |  |  |  |  |
| Cc1cccc(-c2ncc[nH]2)c1C | 144 µM (≈ 24.8 µg/mL) | 17 µM (≈ 2.93 µg/mL) | 36 µM (≈ 6.2 µg/mL) | 4 µM (≈ 0.689 µg/mL) | 36 µM (≈ 6.2 µg/mL) | 4 µM (≈ 0.689 µg/mL) | 36 µM (≈ 6.2 µg/mL) | 4 µM (≈ 0.689 µg/mL) | 289 µM (≈ 49.8 µg/mL) | 72 µM (≈ 12.4 µg/mL) |  |  |  |  |  |  |  |  |  |  |  |
| O=C(c1ccc([N+](=O)[O-])cc1)n1ccnc1-c1ccccc1[N+](=O)[O-] | 73 µM (≈ 24.7 µg/mL) | 4 µM (≈ 1.35 µg/mL) | 295 µM (≈ 99.8 µg/mL) | 36 µM (≈ 12.2 µg/mL) | 295 µM (≈ 99.8 µg/mL) | 36 µM (≈ 12.2 µg/mL) | 295 µM (≈ 99.8 µg/mL) | 36 µM (≈ 12.2 µg/mL) | 295 µM (≈ 99.8 µg/mL) | 36 µM (≈ 12.2 µg/mL) | > 100 µg/mL | > 100 µg/mL | > 100 µg/mL | > 100 µg/mL | > 100 µg/mL | > 100 µg/mL | > 100 µg/mL | > 100 µg/mL | > 100 µg/mL | > 100 µg/mL | EC50 [16]: > 100 µg/mL; EC50 [17]: > 100 µg/mL; EC50 [18]: > 100 µg/mL; EC50 [19]: > 100 µg/mL; EC50 [20]: > 100 µg/mL |
| O=C(O)c1ccccc1-c1nccn1C(=O)c1ccc([N+](=O)[O-])cc1 | 148 µM (≈ 49.9 µg/mL) | 9 µM (≈ 3.04 µg/mL) | 18 µM (≈ 6.07 µg/mL) | 2 µM (≈ 0.675 µg/mL) | 18 µM (≈ 6.07 µg/mL) | 2 µM (≈ 0.675 µg/mL) | 18 µM (≈ 6.07 µg/mL) | 2 µM (≈ 0.675 µg/mL) | 256 µM (≈ 86.3 µg/mL) | 18 µM (≈ 6.07 µg/mL) | > 100 µg/mL | > 100 µg/mL | > 100 µg/mL | > 100 µg/mL | > 100 µg/mL | > 100 µg/mL | > 100 µg/mL | > 100 µg/mL | > 100 µg/mL | > 100 µg/mL | EC50 [16]: > 100 µg/mL; EC50 [17]: > 100 µg/mL; EC50 [18]: > 100 µg/mL; EC50 [19]: > 100 µg/mL; EC50 [20]: > 100 µg/mL |
| Clc1ccc(-c2ncc[nH]2)cc1 | 561 µM (≈ 100 µg/mL) | 702 µM (≈ 125 µg/mL) | 35 µM (≈ 6.25 µg/mL) | 4 µM (≈ 0.714 µg/mL) | 702 µM (≈ 125 µg/mL) | 8 µM (≈ 1.43 µg/mL) | 702 µM (≈ 125 µg/mL) | 8 µM (≈ 1.43 µg/mL) | 280 µM (≈ 50 µg/mL) | 35 µM (≈ 6.25 µg/mL) |  |  |  |  |  |  |  |  |  |  |  |
| Brc1ccc(-c2ncc[nH]2)cc1 | 112 µM (≈ 25 µg/mL) | 14 µM (≈ 3.12 µg/mL) | 28 µM (≈ 6.25 µg/mL) | 3 µM (≈ 0.669 µg/mL) | 28 µM (≈ 6.25 µg/mL) | 3 µM (≈ 0.669 µg/mL) | 28 µM (≈ 6.25 µg/mL) | 3 µM (≈ 0.669 µg/mL) | 224 µM (≈ 50 µg/mL) | 28 µM (≈ 6.25 µg/mL) |  |  |  |  |  |  |  |  |  |  |  |
| Clc1cccc(-c2ncc[nH]2)c1 | 280 µM (≈ 50 µg/mL) | 35 µM (≈ 6.25 µg/mL) | 35 µM (≈ 6.25 µg/mL) | 4 µM (≈ 0.714 µg/mL) | 140 µM (≈ 25 µg/mL) | 17 µM (≈ 3.04 µg/mL) | 561 µM (≈ 100 µg/mL) | 702 µM (≈ 125 µg/mL) | 280 µM (≈ 50 µg/mL) | 35 µM (≈ 6.25 µg/mL) |  |  |  |  |  |  |  |  |  |  |  |
| O=C(O)c1ccccc1-c1ncc[nH]1 | 265 µM (≈ 49.9 µg/mL) | 33 µM (≈ 6.21 µg/mL) | 531 µM (≈ 99.9 µg/mL) | 4 µM (≈ 0.753 µg/mL) | 33 µM (≈ 6.21 µg/mL) | 4 µM (≈ 0.753 µg/mL) | 265 µM (≈ 49.9 µg/mL) | 4 µM (≈ 0.753 µg/mL) | 526 µM (≈ 99 µg/mL) | 66 µM (≈ 12.4 µg/mL) |  |  |  |  |  |  |  |  |  |  |  |
| O=C(c1ccc([N+](=O)[O-])cc1)n1ccnc1-c1ccc(Cl)cc1 | 76 µM (≈ 24.9 µg/mL) | 4 µM (≈ 1.31 µg/mL) | 152 µM (≈ 49.8 µg/mL) | 38 µM (≈ 12.5 µg/mL) | 305 µM (≈ 100 µg/mL) | 19 µM (≈ 6.23 µg/mL) | 305 µM (≈ 100 µg/mL) | 38 µM (≈ 12.5 µg/mL) | 152 µM (≈ 49.8 µg/mL) | 19 µM (≈ 6.23 µg/mL) | > 100 µg/mL | > 100 µg/mL | > 100 µg/mL | > 100 µg/mL | > 100 µg/mL | > 100 µg/mL | > 100 µg/mL | > 100 µg/mL | > 100 µg/mL | > 100 µg/mL | EC50 [16]: > 100 µg/mL; EC50 [17]: > 100 µg/mL; EC50 [18]: 45 µg/mL (≈ 137 µM); EC50 [19]: > 100 µg/mL; EC50 [20]: > 100 µg/mL |
| O=[N+]([O-])c1ccccc1-c1ncc[nH]1 | 264 µM (≈ 49.9 µg/mL) | 33 µM (≈ 6.24 µg/mL) | 33 µM (≈ 6.24 µg/mL) | 4 µM (≈ 0.757 µg/mL) | 33 µM (≈ 6.24 µg/mL) | 4 µM (≈ 0.757 µg/mL) | 33 µM (≈ 6.24 µg/mL) | 4 µM (≈ 0.757 µg/mL) | 264 µM (≈ 49.9 µg/mL) | 33 µM (≈ 6.24 µg/mL) |  |  |  |  |  |  |  |  |  |  |  |
| O=C(c1ccc([N+](=O)[O-])cc1)n1ccnc1-c1ccccc1Cl | 76 µM (≈ 24.9 µg/mL) | 9 µM (≈ 2.95 µg/mL) | 19 µM (≈ 6.23 µg/mL) | 2 µM (≈ 0.655 µg/mL) | 19 µM (≈ 6.23 µg/mL) | 2 µM (≈ 0.655 µg/mL) | 19 µM (≈ 6.23 µg/mL) | 2 µM (≈ 0.655 µg/mL) | 152 µM (≈ 49.8 µg/mL) | 38 µM (≈ 12.5 µg/mL) | > 100 µg/mL | > 100 µg/mL | > 100 µg/mL | > 100 µg/mL | > 100 µg/mL | > 100 µg/mL | > 100 µg/mL | > 100 µg/mL | > 100 µg/mL | > 100 µg/mL | EC50 [16]: > 100 µg/mL; EC50 [17]: > 100 µg/mL; EC50 [18]: > 100 µg/mL; EC50 [19]: > 100 µg/mL; EC50 [20]: > 100 µg/mL |
